The record followed here is ChEMBL document CHEMBL3864141, “Cyclic non-opioid dynorphin A analogues for the bradykinin receptors” (Bioorg Med Chem Lett, 2016).

Structures are written as SMILES. Positions of bridges follow the written chain, without caps; N, C: chain ends. Non-standard residues stand in square brackets, D forms with d. Residues, ends and D or L forms follow the SMILES beside them. Nle = CCCC[C@H](N)C(=O)O

Series [1] in a line: Displacement of [3H]BK from bradykinin receptor in rat brain membranes at pH 6.8 after 2 hrs by liquid scintillation counting method. It is filed as cell membranes, Membrane. Summed up: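 Competitive binding of [3H]BK to rat brain membranes at pH 6.8. Non-specific binding was defined with 10 μM kallidin. IC50 values were obtained by nonlinear least-squares regression of data from at least two independent experiments run in duplicate, and were also reported as logarithmic values.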

A short description of series [2]: Half life in rat plasma by RP-HPLC method. It is filed as ADME, cell-free. Summed up: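 Peptide incubated in rat plasma at 37 °C and sampled at 1, 2, 4 and 8 h. Quenched samples were analysed by RP-HPLC. Half-life was calculated as t1/2 = 0.693/b, where b is the slope of the linear fit.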
The nature of series [3]: Displacement of [3H]DALKD from bradykinin receptor in rat brain membranes at pH 6.8 after 2 hrs by liquid scintillation counting method. The class given is cell membranes, Membrane.

On to `CC[C@H](C)[C@@H]1NC(=O)[C@H](CCCNC(=N)N)NC(=O)[C@H](CC(C)C)NC(=O)CC[C@@H](C(=O)N[C@@H](CCCCN)C(=O)O)NC(=O)[C@H](CCCNC(=N)N)NC1=O` (LRIREK-OH; lactam N-5), for which, in series [1], the IC50 amounted to 1510 nM and the pIC50 is given as 5.82.

On to `CC[C@H](C)[C@@H]1NC(=O)[C@H](CCCNC(=N)N)NC(=O)[C@H](CC(C)C)NC(=O)[C@H](Cc2ccccc2)NC(=O)CC[C@@H](C(=O)N[C@@H](CCCCN)C(=O)O)NC(=O)[C@H](CCCNC(=N)N)NC1=O` (FLRIREK-OH; lactam N-6), for which, in series [1], the IC50 was 191 nM and the negative-log IC50 (pIC50) is recorded as 6.72. In addition, the half-life in series [2] was 5.5 h.

In series [1], `CC[C@H](C)[C@@H]1NC(=O)[C@H](CCCNC(=N)N)NC(=O)[C@H](CC(C)C)NC(=O)[C@H](CCCCN)NC(=O)CC[C@@H](C(=O)N[C@@H](CCCCN)C(=O)O)NC(=O)[C@H](CCCNC(=N)N)NC1=O` (KLRIREK-OH; lactam N-6) gave a 50% inhibitory concentration (IC50) of 302 nM and a pIC50 of 6.52.

In series [3], `CCCC[C@H](NC(=O)[C@H](CCCCN)NC(=O)[C@@H]1CCCN1C(=O)[C@H](CCCCN)NC(=O)[C@@H](N)CCCC)C(=O)N[C@@H](CCCCN)C(=O)O` (H-[Nle]KPK[Nle]K-OH) returned an IC50 of 78 nM and a negative-log IC50 (pIC50) of 7.11.
